Results as given in PMC12409571 (ACS Omega, 2025).

Tests used:
human TRPA1 [1] = target: T1, human TRPA1 (Homo sapiens, UniProt O75762); experiment: Whole-cell patch clamp of TRPA1 currents in HEK293T cells; format: cell-based
human TRPA1 [2] = target: T1, human TRPA1; experiment: Cell-attached single-channel recordings of TRPA1 in HEK293T cells; format: cell-based; conditions: −60 mV; 100 μM AITC alone, or with 5 μM PHL-B
rat TRPM8 = rat TRPM8 (Rattus norvegicus, UniProt Q8R455); experiment: Compound selectivity fluorescence-based Ca2+ assay, menthol-stimulated TRPM8; format: cell-based; conditions: 30 μM menthol; PHL-B different concentrations; sesamin 20 μM
rat TRPM8, sequence (Q8R455 whole entry): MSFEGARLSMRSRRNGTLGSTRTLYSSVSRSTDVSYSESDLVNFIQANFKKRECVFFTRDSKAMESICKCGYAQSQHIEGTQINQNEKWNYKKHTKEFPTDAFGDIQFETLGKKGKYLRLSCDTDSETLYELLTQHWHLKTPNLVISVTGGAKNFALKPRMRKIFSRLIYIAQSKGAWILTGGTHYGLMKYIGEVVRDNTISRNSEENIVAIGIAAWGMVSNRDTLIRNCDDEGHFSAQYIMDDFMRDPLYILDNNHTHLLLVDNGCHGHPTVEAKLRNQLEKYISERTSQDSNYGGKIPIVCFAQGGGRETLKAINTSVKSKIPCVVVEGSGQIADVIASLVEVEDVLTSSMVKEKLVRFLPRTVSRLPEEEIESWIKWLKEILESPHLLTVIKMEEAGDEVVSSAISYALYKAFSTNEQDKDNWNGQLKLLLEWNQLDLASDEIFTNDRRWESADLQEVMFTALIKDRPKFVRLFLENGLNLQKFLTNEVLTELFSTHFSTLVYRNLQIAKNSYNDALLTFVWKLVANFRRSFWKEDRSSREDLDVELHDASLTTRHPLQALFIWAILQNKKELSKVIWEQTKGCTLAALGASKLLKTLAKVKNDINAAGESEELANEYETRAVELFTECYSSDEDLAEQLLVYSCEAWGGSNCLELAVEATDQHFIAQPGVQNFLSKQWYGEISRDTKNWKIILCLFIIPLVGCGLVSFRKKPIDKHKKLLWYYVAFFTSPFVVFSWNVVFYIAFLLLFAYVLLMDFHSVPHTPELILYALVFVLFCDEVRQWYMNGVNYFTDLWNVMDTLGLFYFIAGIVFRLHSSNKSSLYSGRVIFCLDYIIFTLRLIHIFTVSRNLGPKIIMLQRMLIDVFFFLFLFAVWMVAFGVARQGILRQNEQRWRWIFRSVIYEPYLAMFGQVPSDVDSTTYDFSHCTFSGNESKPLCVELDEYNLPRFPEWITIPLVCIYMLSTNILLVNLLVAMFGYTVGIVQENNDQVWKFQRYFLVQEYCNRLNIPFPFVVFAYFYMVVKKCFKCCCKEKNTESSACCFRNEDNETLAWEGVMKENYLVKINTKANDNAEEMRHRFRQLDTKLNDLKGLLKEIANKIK
Procedure, shortened: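 HEK293T cells were cotransfected with rat TRPM8 and GCaMP6s and assayed after 48 h with GCaMP6s fluorescence. Channels were activated with 30 μM menthol; 20 μM sesamin served as the reference inhibitor. Read-out F/F0; N = 3–5 independent experiments.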

TRPA1 channels = conditions: read-out: EC50 (activation of TRPA1 channels); cited from earlier work
human TRPV1 = human TRPV1 (Homo sapiens, UniProt Q8NER1); experiment: Compound selectivity fluorescence-based Ca2+ assay, capsaicin-stimulated TRPV1; format: cell-based; conditions: 10 μM capsaicin; PHL-B 0.1-10 μM; capsazepine 1 μM
human TRPV1, sequence (Q8NER1 whole entry): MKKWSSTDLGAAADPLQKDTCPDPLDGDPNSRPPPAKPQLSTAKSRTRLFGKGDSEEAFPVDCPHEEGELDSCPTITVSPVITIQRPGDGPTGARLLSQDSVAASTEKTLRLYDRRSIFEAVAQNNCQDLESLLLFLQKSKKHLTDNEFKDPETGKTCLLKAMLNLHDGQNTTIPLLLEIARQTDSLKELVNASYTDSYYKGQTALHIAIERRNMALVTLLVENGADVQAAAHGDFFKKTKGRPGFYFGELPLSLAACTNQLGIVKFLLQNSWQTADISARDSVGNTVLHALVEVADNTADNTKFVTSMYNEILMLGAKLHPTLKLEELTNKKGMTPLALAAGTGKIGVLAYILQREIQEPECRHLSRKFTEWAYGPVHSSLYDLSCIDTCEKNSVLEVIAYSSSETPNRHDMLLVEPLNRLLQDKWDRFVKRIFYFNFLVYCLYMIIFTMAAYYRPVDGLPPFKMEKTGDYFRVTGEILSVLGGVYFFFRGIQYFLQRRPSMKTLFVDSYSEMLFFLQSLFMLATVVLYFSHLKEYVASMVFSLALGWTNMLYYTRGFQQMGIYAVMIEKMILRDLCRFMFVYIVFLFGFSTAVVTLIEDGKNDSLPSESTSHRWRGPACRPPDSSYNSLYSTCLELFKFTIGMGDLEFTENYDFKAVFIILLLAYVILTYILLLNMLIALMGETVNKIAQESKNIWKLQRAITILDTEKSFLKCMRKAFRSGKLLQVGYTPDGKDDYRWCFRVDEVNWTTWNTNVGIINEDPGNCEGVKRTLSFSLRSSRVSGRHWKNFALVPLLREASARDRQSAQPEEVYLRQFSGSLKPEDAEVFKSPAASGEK

[3] = 100 μM AITC alone, or 100 μM AITC + 5 μM PHL-B, voltage ramp

T1 sequence (O75762 whole entry): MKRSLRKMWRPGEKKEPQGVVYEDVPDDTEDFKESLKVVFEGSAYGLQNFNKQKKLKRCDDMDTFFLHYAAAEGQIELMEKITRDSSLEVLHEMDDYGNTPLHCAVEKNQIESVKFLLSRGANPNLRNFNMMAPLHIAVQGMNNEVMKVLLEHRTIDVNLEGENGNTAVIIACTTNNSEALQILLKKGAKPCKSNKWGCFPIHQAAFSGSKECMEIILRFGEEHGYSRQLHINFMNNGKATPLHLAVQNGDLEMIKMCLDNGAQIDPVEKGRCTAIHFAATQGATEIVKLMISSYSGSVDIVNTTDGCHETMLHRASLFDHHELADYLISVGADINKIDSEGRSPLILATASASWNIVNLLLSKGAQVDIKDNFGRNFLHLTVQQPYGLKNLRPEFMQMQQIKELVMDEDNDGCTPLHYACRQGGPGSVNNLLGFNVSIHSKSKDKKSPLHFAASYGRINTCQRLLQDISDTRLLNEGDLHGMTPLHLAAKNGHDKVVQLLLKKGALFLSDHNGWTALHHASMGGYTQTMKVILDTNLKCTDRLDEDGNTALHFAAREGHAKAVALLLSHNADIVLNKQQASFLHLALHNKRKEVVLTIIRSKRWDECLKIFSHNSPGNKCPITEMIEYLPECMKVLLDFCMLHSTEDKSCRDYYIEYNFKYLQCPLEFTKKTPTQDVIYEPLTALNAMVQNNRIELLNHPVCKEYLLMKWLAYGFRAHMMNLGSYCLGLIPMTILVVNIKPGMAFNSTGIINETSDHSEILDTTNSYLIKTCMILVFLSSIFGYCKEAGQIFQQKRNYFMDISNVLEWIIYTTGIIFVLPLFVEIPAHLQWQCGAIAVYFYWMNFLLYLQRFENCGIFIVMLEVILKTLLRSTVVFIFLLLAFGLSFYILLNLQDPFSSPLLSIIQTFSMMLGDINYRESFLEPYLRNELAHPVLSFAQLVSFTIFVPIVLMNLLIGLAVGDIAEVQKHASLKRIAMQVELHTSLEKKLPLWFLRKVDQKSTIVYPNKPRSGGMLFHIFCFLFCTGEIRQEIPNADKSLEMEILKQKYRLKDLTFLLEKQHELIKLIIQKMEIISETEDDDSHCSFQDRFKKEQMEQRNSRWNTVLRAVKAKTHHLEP

SMILES: C=CCN=C=S [AITC, allyl isothiocyanate]
- current density at +50 mV (human TRPA1 [1]; [3]): 30.5 ± 2.9 pA/pF
- current density at −100 mV (human TRPA1 [1]; [3]): −91.73 ± 11.47 pA/pF
- τoff (time course of recovery) (human TRPA1 [1]; −60 mV, 100 μM AITC, or 100 μM AITC + 5 μM PHL-B): 28.6 ± 3.4 ms
- fold increase of channel open probability (PO) over basal (human TRPA1 [2]): approximately 150 fold

SMILES: c1cc2c(cc1[C@H]1OC[C@H]3[C@@H]1CO[C@@H]3c1ccc3c(c1)OCO3)OCO2 [sesamin]
- effect on menthol-induced Ca2+ influx (TRPM8) (rat TRPM8): practically inhibited all

SMILES: CC(C)c1cc2c(c(O)c1O)[C@@]13CCCC(C)(C)[C@@H]1C[C@@H]2OC3=O [carnosol]
- EC50 (TRPA1 channels): ~12 µM

SMILES: Oc1cc2c(cc1O)CN(C(=S)NCCc1ccc(Cl)cc1)CCC2 [Capsazepine, capsazepine]
- effect on capsaicin-induced normalized fluorescence (TRPV1) (human TRPV1): fully abolished
